Bioassay records: PubChem, several laboratories
Beta cell apopt: beta cell apoptosis inhibition. AID 435005. protection from apoptosis, % (concentration not given with the values). INS-1E cytokine-induced death, ATP luminescence, 48 h; percent of positive-control rescue, neutral wells zero. actives 0.8% (n = 300,000);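 active means Every replicate reaches about 75%, or at least half do and their mean reaches it too, limit read from the data; inconclusive means At least half of replicates reach the limit but their mean does not; inactive means Under half of replicates reach the limit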;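 further: 0% = cytokine-treated negative control wells and 100% = positive control rescue; higher means more ATP so stronger rescue from cytokine killing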
Mdm2-MdmX inh: disrupts the human Mdm2-MdmX interaction | O15151+Q00987 | SaOS-2 split-luciferase Mdm2/MdmX complementation, luminescence | inhibition, % at 8 µM | actives 3% (n = 330,000) | AID 485346;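 active means inhibition of at least 50% at 8 µM in the primary screen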
Calb FLC: C. albicans growth modulation with fluconazole; C. albicans CaCi-2 (fluconazole-resistant clinical isolate) + fluconazole, Alamar Blue growth, 48 h; growth inhibition, % (no concentration beside the values); actives 0.57% (n = 300,000); AID 1979;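 active means growth inhibition above about 58% in most replicates, limit read from the data, passing the limit was not always enough; inconclusive means exactly half the replicates above a set limit; inactive means most replicates below a set limit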;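 further: all wells also contain fluconazole at 8 µg/ml as a sub-toxic cotreatment; 0% = median of DMSO wells and 100% = median of geldanamycin control wells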
NLRP3 yeast inh: NALP3 inhibition in yeast; Yeast reconstituted NLRP3/ASC/caspase-1, beta-gal luminescence, 24 h; inhibition, % at 10 µM; actives 0.39% (n = 330,000);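 active means inhibition of 50% or more; inactive means inhibition below 50%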;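 further: plate controls were induced DMSO wells for no effect and uninduced yeast grown without galactose for full effect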
T cruzi repl: T. cruzi replication inhibition. inhibition, % (test concentration not listed). T. cruzi beta-gal in NIH3T3, luminescence, 90 h. AID 1885. actives 1.4% (n = 300,000);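 active means mean inhibition across valid replicates above about 55%, limit read from the data; inconclusive means mean below that limit but half or more replicates reach it; inactive means mean below it, under half of replicates reach it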;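 further: signal also drops with host cell toxicity which is not excluded here; 0% = plate median of DMSO wells and 100% = zero luminescence signal; higher percent means less beta-gal luminescence so fewer parasites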
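Assay system: NIH/3T3 fibroblasts plus reporter T. cruzi. Amount: NIH/3T3 cells, 5,000 per well. Buffer or medium: DMEM, 2% fetal bovine serum. Doses: compound pinned at 50 nL/well, DMSO. Schedule: ≥90 h infection period, 3 h prior cell attachment. Signal: luminescent β-galactosidase signal after 60 min lysis. Read-out: parasite load inhibition, %.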
CSC inhib: blocks cancer stem cells; inhibition, % at 7.5 µM; actives 1.1% (n = 300,000); cancer stem cell-like cells viability, luminescence; in the data active means inhibition above about 75%; inconclusive means no clear call, values can overlap the other calls; tested in HMLE shEcad cells
Mdm2 MdmX conf: confirmation of human Mdm2/MdmX interaction inhibitors; shares compounds with Mdm2-MdmX inh; actives 55% (n = 10,000); inhibition, % at 8 µM; AID 489028; Mdm2-MdmX binding, luminescent assay; in the data active means inhibition above about 40%
Full FLuc ctr: counter-screen for Mdm2/MdmX inhibitors: full-length luciferase | shares compounds with Mdm2-MdmX inh | SaOS-2 full-length luciferase counterscreen, luminescence | inhibition, % at 8 µM | actives 77% (n = 6,200);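 active means mean inhibition at 8 µM reaching about 37%, which flags the compound as non-specific, limit read from the data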;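 further: p53-null SaOS-2 cells with luciferase driven by a doxycycline-inducible promoter; compound on cells about two nights before reading with doxycycline added after day one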
Numbers without * were called inactive; ? = inconclusive; / = no result given. Hits are enriched below; roughly 5.3% of the tested compounds scored in any of these assays.

SMILES	Beta cell apopt	Mdm2-MdmX inh	Calb FLC	NLRP3 yeast inh	T cruzi repl	CSC inhib	Mdm2 MdmX conf	Full FLuc ctr
O=C(Nc1cc(S(=O)(=O)N2CCCCC2)ccc1N1CCOCC1)c1ccc(C(F)(F)F)cc1	-1	29	/	4	/	7	/	/
COC(=O)Nc1ccc(S(=O)(=O)N2c3ccccc3CCC2C)cc1 (centres undefined)	10	58*	23	-24	-12	145*	63*	60*
CCOC(=O)N1C(=O)[C@@](c2ccc(Cl)cc2)(C(C)C)N1C(=O)OCC	22	88*	-5	23	-23	78*	62*	33
O=[N+]([O-])c1ccc(-[n+]2ccc3ccccc3c2)c([N+](=O)[O-])c1	109*	100*	42	10	71*	121*	56*	5
COc1ccc(OC)c(/C=C/c2ccc3cccc(O)c3n2)c1	38	93*	-7	9	61*	39	38	/
CCOc1c(Cl)cc(CNCC(O)c2ccccc2)cc1OC (centres undefined)	-5	11	-1	8	50	-8	/	/
Cc1c(NC(=O)C23CC4CC(CC(C4)C2)C3)c(=O)n(-c2ccccc2)n1C	-2	20	-9	15	2	-17	/	/
Cn1c(=O)c(C#N)c(-c2ccc(F)cc2)c2cc(C(=O)c3cc(Cl)cc(Cl)c3O)cnc21	28	83*	7	23	-2	124*	87*	30
Cc1cc(=O)oc2cc(OCC(=O)c3ccc4c(c3)NC(=O)CO4)ccc12	1	65*	5	-3	-20	-8	54*	109*
COc1ccccc1NC(=O)CSc1nc2n[nH]c(C)c2c(=N)n1-c1ccccc1Cl	/	68*	32	7	21	17	41*	71*
Cc1ccc(N2C(=O)CC(Sc3nc4ccccc4o3)C2=O)cc1Cl (centres undefined)	-10	89*	-8	16	69*	-6	8	/
O=C(O)c1ncn(Cc2ccccc2)c1C(=O)O	-5	17	1	-4	-4	6	/	/
CC(=O)O[C@@H]1C[C@H]2C(C)(C)C(=O)C=C[C@]2(C)[C@H]2CC[C@@]3(C)[C@H](c4ccoc4)OC(=O)[C@H]4O[C@]43[C@@]21C	-19	98*	19	-9	32	17	71*	34
COc1ccccc1CNC(=O)CCC(=O)n1ncc2cc(C)ccc21	0	-7	3	30	-16	/	/	/
O=C(NNC(=O)c1cc2ccccc2cc1O)Nc1ccc(Br)cc1	4	12	6	18	-8	22	/	/
O=C(N/N=C/c1cccnc1)c1ccc2ccccc2c1O	3	17	17	6	/	-8	/	/
COc1ccc(C(C(=O)NC2CCCCC2)N(C(=O)CCl)c2ccc(C)cc2)cc1 (centres undefined)	5	98*	-6	23	20	49	100*	54*
CC(C)(C)c1cc(-c2nc(N)nc(N)n2)c(O)c(C(C)(C)C)c1	4	68*	/	1	/	126*	6	/
COc1ccc(-c2oc(=O)c3cc(OC)c(OC)cc3c2/C=C/c2cccc([N+](=O)[O-])c2)cc1	11	54*	/	6	/	33	15	/
Cc1ccccc1C(=O)NC1CCN(CC(=O)NCc2ccc(F)cc2)CC1	-1	17	-3	15	-4	-1	/	/
CC(C)=CC(=O)OCc1csc(CC(=O)Nc2ccccc2C)n1	-3	1	18	15	15	-2	/	/
Cc1ccc(NC(=O)Nc2cccc([N+](=O)[O-])c2)cc1F	93*	57*	-27	27	55*	21	44*	45*
COc1ccc(-c2nc(-c3ccc(NC(=O)c4ccncc4)cc3)no2)cc1OC	/	70*	1	16	49	30	82*	81*
Cc1ccc(NC(=O)Cc2cc(C(=O)O)c3ccccc3n2)c(C)c1	14	82*	19	18	0	40	59*	40*
CC(C)[n+]1ccn(C2=C([O-])c3ccccc3C(=O)/C2=N\S(=O)(=O)c2ccccc2)c1	54	32	26	12	-2	4	/	/
SMILES	Beta cell apopt	Mdm2-MdmX inh	Calb FLC	NLRP3 yeast inh	T cruzi repl	CSC inhib	Mdm2 MdmX conf	Full FLuc ctr
Cc1ccccc1OCCNc1cc(N2CC(C)NC(C)C2)ccc1[N+](=O)[O-] (centres undefined)	-4	80*	4	29	44	/	30	/
COC(=O)C1CCN(CC(=O)Nc2ccccc2Sc2ccccc2)CC1	-2	3	8	23	29	-4	/	/
C=CCn1c(SCc2ccc(C(=O)O)cc2)nc2sc(C)c(C)c2c1=O	-1	-22	31	3	-2	4	/	/
O=C(CC(=O)c1cc(Cl)ccc1O)c1ccccc1	21	40	34	17	4	15	/	/
O=C1C(Cl)=C(Nc2cccc(O)c2)C(=O)N1Cc1ccccc1	1	52*	4	23	-60	-4	21	/
CCCc1cc(C(=O)O)c2ccccc2n1	-2	17	22	3	-22	7	/	/
Cc1cc(Nc2cccc(Cl)c2)nc(NCc2ccccc2)n1	107*	59*	?	32	58*	108*	40	62*
C/C(=N/Nc1ccnc2cc(Cl)ccc12)c1ccc(O)cc1	0	41	1	27	32	34	/	/
COc1ccc(C[C@H]2CN3C(=NC[C@@H]3Cc3ccccc3)N2C[C@H](C)NC(=O)CCC2CCCCC2)cc1	/	68*	33	32	21	/	48*	72*
CCc1nc2ccccc2c(C(=O)OCC(=O)Nc2ccc(S(=O)(=O)N3CCOCC3)cc2)c1C	3	23	0	3	22	5	/	/
O=C(NCc1ccncc1)c1nnc(Cc2c(F)cccc2Cl)o1	0	-21	3	15	-11	-9	/	/
CCc1ccc(-c2cc(C)no2)cc1S(=O)(=O)N1CCCN(Cc2ccc(F)cc2)C1	-1	68*	-26	10	24	-10	27	/
COc1ccccc1N(C(=O)c1snc(C(N)=O)c1N)C(C(=O)NCc1ccccc1)c1ccc(O)cc1 (centres undefined)	/	-2	7	6	-6	/	/	/
Cc1cc(C)cc(NC(=S)NCC2CCN(C(C)c3ccccc3)C2)c1 (centres undefined)	4	22	-3	11	43	31	/	/
Cc1noc(C)c1C(=O)OC(C)C(=O)Nc1ccc(C(N)=O)cc1 (centres undefined)	-3	9	/	13	/	-5	/	/
CCn1c2ccccc2c2cc(NC(=O)CSc3nnc(-c4ccc(OC)c(OC)c4)n3N)ccc21	-1	-31	22	-2	21	-12	/	/
